Assay results taken from ChEMBL document CHEMBL1128483, “Peptide mimetics of thyrotropin-releasing hormone based on a cyclohexane framework: design, synthesis, and cognition-enhancing properties” (1995).

Tests used:
Format in all cases: functional
Mus musculus [1] = experiment: Activity was evaluated in C57BL/10 mice by Morris water Maze test and mean latency for TRH was reported at 0.001 mg/Kg i.p. dosage.
How it was run: (§1)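 Male C57BL/10 mice (17–21 g, housed 10 per group, food and water ad libitum). Drug in saline or 5% acacia, 10 mL/kg, given ip 30 min before the first of four trials to find a hidden submerged platform. Score was each mouse's mean total latency over the four trials; group mean ± SEM. Vehicle group included. Analysis: one-way ANOVA, then Dunnett t-test versus vehicle, p < 0.05.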

Mus musculus [2] = experiment: Activity was evaluated in C57BL/10 mice by Morris water Maze test and mean latency for TRH was reported at 1.0 mg/Kg i.p. dosage.; how it was run: as §1
Mus musculus [3] = experiment: Activity was evaluated in C57BL/10 mice by Morris water Maze test and mean latency for TRH was reported at 10.0 mg/Kg i.p. dosage.; how it was run: as §1
Mus musculus [4] = experiment: Activity was evaluated in C57BL/10 mice by Morris water Maze test and mean latency for TRH was reported at 0.01 mg/Kg i.p. dosage.; how it was run: as §1
Mus musculus [5] = experiment: Activity was evaluated in C57BL/10 mice by Morris water Maze test and mean latency for TRH was reported at 0.3 mg/Kg i.p. dosage.; how it was run: as §1
Mus musculus [6] = experiment: Activity was evaluated in C57BL/10 mice by Morris water Maze test and mean latency for TRH was reported at 3.0 mg/Kg i.p. dosage.; how it was run: as §1
Mus musculus [7] = experiment: Activity was evaluated in C57BL/10 mice by Morris water Maze test and mean latency for TRH was reported at 0.03 mg/Kg i.p. dosage.; how it was run: as §1
Mus musculus [8] = experiment: Activity was evaluated in C57BL/10 mice by Morris water Maze test and mean latency for TRH was reported at 0.003 mg/Kg i.p. dosage.; how it was run: as §1
Mus musculus [9] = experiment: Activity was evaluated in C57BL/10 mice by Morris water Maze test and mean latency for TRH was reported at 0.1 mg/Kg i.p. dosage.; how it was run: as §1
Mus musculus [10] = experiment: Activity was evaluated in C57BL/10 mice by Morris water Maze test and mean latency for TRH was reported at 0.003 mg/Kg p.o. dosage.
How it was run: (§2)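 Spatial water-maze task in male C57BL/10 mice (17–21 g, group-housed, ad libitum food and water). Oral dosing (saline or 5% acacia vehicle, 10 mL/kg) 30 min before four trials locating a submerged platform. Latency recorded per trial; the mean total over the four trials was the animal's score, reported as mean ± SEM. Vehicle controls included. Groups compared with vehicle by one-way ANOVA and Dunnett t-test (p < 0.05).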

Mus musculus [11] = experiment: Activity was evaluated in C57BL/10 mice by Morris water Maze test and mean latency for TRH was reported at 0.03 mg/Kg p.o. dosage.; how it was run: as §2
Mus musculus [12] = experiment: Activity was evaluated in C57BL/10 mice by Morris water Maze test and mean latency for TRH was reported at 0.3 mg/Kg p.o. dosage.; how it was run: as §2
Mus musculus [13] = experiment: Activity was evaluated in C57BL/10 mice by Morris water Maze test and mean latency for TRH was reported at 0.01 mg/Kg p.o. dosage.; how it was run: as §2
Mus musculus [14] = experiment: Activity was evaluated in C57BL/10 mice by Morris water Maze test and mean latency for TRH was reported at 0.1 mg/Kg p.o. dosage.; how it was run: as §2
Mus musculus [15] = experiment: Activity was evaluated in C57BL/10 mice by Morris water Maze test and mean latency for TRH was reported at 3 mg/Kg i.p. dosage.; how it was run: as §1
Mus musculus [16] = experiment: Activity was evaluated in C57BL/10 mice by Morris water Maze test and mean latency for TRH was reported at 0.0003 mg/Kg p.o. dosage.; how it was run: as §2
Mus musculus [17] = experiment: Activity was evaluated in C57BL/10 mice by Morris water Maze test and mean latency for TRH was reported at 0.00003 mg/Kg p.o. dosage.; how it was run: as §2
Mus musculus [18] = experiment: Activity was evaluated in C57BL/10 mice by Morris water Maze test and mean latency for TRH was reported at 0.0003 mg/Kg i.p. dosage.; how it was run: as §1
Mus musculus [19] = experiment: Activity was evaluated in C57BL/10 mice by Morris water Maze test and mean latency for TRH was reported at 0.00003 mg/Kg i.p. dosage.; how it was run: as §1
Mus musculus [20] = experiment: Activity was evaluated in C57BL/10 mice by Morris water Maze test and mean latency for TRH was reported at 3 mg/Kg p.o. dosage.; how it was run: as §2

| Compound | Mean latency (Mus musculus [1]) [s] | Mean latency (Mus musculus [2]) [s] | Mean latency (Mus musculus [4]) [s] | Mean latency (Mus musculus [5]) [s] | Mean latency (Mus musculus [7]) [s] | Mean latency (Mus musculus [8]) [s] | Mean latency (Mus musculus [9]) [s] | Mean latency (Mus musculus [10]) [s] | Mean latency (Mus musculus [11]) [s] | further results |
| --- | --- | --- | --- | --- | --- | --- | --- | --- | --- | --- |
| NC(=O)[C@@H]1CCCN1C(=O)[C@H](Cc1c[nH]cn1)NC(=O)[C@@H]1CCC(=O)N1 [PROTIRELIN] | 50.59 | 28.87 | 37.97 | 20.85 | 32.69 | 43.08 | 25.76 |  |  | Mean latency (Mus musculus [3]): 46 s; Mean latency (Mus musculus [6]): 33.57 s |
| C[C@H]1C[C@@H](CC(N)=O)C[C@@H](C[C@@H]2CCC(=O)N2Cc2ccccc2)C1 | 47.48 |  | 22.15 |  | 26.49 | 36.26 | 26.87 | 42.2 | 32.87 | Mean latency (Mus musculus [12]): 46.53 s; Mean latency (Mus musculus [13]): 35.88 s; Mean latency (Mus musculus [14]): 24.55 s |
| NC(=O)C[C@@H]1C[C@@H](Cc2c[nH]cn2)C[C@H](C[C@@H]2CCC(=O)N2)C1 |  | 24.19 | 57.12 |  |  |  | 46.09 |  |  |  |
| NC(=O)C[C@@H]1C[C@H](Cc2c[nH]cn2)C[C@H](C[C@@H]2CCC(=O)N2Cc2ccccc2)C1 |  |  |  | 17.62 | 15.65 | 22.24 |  | 35.23 | 21.1 | Mean latency (Mus musculus [15]): 31.62 s; Mean latency (Mus musculus [16]): 30.9 s; Mean latency (Mus musculus [17]): 46.67 s; Mean latency (Mus musculus [18]): 33.29 s; Mean latency (Mus musculus [19]): 62.15 s |
| C[C@H]1C[C@@H](CC(N)=O)C[C@@H](C[C@@H]2CCC(=O)N2)C1 |  |  | 42.77 | 43.13 | 37.86 |  | 30.08 |  |  |  |
| NC(=O)C[C@@H]1C[C@@H](Cc2c[nH]cn2)C[C@H](C[C@@H]2CCC(=O)N2Cc2ccccc2)C1 |  |  |  |  |  |  |  | 37.01 | 28.87 | Mean latency (Mus musculus [12]): 27.59 s; Mean latency (Mus musculus [16]): 42.81 s; Mean latency (Mus musculus [20]): 43.72 s; Mean latency (Mus musculus [17]): 51.7 s |
| NC(=O)C[C@@H]1C[C@H](Cc2c[nH]cn2)C[C@H](C[C@@H]2CCC(=O)N2)C1 | 47.62 | 25.23 | 38.72 |  |  |  | 45.06 |  |  |  |
